pEC50, pIC50: −log10 of the molar value. Calls of active or inactive are those of the source. The calls are words filed in the database; no cut-off is given here.
Assays:
[1] = target: T1, Vitamin D3 receptor (Homo sapiens) (UniProt P11473); experiment: Agonist activity at CMX-GAL4 tagged human VDR expressed in HEK293 cells assessed as increase in transcriptional activity by luciferase reporter gene assay; type: cell-based
T1 sequence (whole entry): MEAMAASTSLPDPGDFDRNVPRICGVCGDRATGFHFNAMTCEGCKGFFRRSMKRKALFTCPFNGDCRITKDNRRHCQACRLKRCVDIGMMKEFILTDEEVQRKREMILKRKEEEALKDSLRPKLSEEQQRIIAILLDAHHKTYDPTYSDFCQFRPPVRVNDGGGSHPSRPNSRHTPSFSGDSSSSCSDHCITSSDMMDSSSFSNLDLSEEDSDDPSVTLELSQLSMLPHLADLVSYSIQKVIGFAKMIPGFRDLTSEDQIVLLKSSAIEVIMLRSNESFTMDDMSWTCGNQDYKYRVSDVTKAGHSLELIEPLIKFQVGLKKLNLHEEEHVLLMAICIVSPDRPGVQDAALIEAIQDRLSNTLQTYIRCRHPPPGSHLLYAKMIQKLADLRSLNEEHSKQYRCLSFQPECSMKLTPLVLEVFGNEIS
How it was run: (§1)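 GAL4-hVDR ligand-binding fusion (CMX-GAL4 N-hVDR, 15 ng/well) cotransfected by calcium phosphate into HEK293 cells with TK-MH100x4-Luc reporter (50 ng) and β-galactosidase plasmid (10 ng). Cells grown in DMEM with 5% FBS, 37 °C, 5% CO2. Compound added 22 h post-transfection and cells harvested 16–20 h later. Luciferase normalized to β-galactosidase, means of triplicates. PC50 is the concentration giving 50% of the positive-control response.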

Vitamin D3 receptor = target: T2, Vitamin D3 receptor (Homo sapiens, UniProt P11473); experiment: Agonist activity at VDR (unknown origin) by reporter gene assay; how it was run: as §1
T2 sequence (P11473 whole entry): T1 sequence (whole entry)

Androgen receptor = target: T3, Androgen receptor (Homo sapiens, UniProt P10275); experiment: Antagonist activity at human androgen receptor expressed in HEK293 cells assessed as inhibition of transcriptional activity by luciferase and beta-galactosidase reporter gene assay; type: cell-based
T3 sequence (P10275 whole entry): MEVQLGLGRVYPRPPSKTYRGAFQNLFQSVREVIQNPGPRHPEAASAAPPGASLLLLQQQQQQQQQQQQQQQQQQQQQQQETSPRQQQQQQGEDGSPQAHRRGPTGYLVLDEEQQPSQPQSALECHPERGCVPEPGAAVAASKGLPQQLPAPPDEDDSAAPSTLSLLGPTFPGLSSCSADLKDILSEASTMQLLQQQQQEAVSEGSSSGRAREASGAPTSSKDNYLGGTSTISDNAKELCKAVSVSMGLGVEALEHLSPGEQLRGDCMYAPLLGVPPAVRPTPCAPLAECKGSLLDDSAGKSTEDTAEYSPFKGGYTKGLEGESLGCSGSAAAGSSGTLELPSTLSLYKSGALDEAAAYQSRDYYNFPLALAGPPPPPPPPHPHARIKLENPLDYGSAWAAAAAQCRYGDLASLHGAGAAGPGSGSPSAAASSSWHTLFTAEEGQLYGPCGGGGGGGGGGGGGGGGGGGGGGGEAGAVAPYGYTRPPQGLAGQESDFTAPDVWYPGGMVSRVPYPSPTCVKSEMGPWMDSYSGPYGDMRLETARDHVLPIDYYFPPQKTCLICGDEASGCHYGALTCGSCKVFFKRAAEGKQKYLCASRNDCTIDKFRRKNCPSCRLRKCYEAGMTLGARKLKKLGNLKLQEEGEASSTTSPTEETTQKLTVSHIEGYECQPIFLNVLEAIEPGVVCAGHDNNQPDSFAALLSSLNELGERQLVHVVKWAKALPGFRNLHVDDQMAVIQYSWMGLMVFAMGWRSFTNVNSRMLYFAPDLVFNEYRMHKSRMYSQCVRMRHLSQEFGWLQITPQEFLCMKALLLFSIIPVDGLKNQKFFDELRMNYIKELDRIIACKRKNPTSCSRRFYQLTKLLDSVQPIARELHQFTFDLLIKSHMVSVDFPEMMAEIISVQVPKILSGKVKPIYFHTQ

LNCaP = experiment: Growth inhibition of human LNCAP cells
[2] = target: T4, Androgen receptor (Homo sapiens) (UniProt P10275); experiment: Agonist activity at human androgen receptor expressed in HEK293 cells assessed as increase in transcriptional activity in presence of 0.3 nM testosterone by luciferase and beta-galactosidase reporter gene assay; type: cell-based
T4 sequence (whole entry): T3 sequence (P10275 whole entry)
How it was run: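 HEK293 cells in DMEM with 5% FBS, calcium-phosphate cotransfected with pSG5-hAR (33 ng/well), ARE-tlc-Luc reporter (33 ng) and β-galactosidase plasmid (10 ng). Compounds added 22 h after transfection, with 0.3 nM testosterone present. Harvested about 16–20 h later. Luciferase read and normalized to β-galactosidase, means of triplicates.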

Homo sapiens = species on record: Homo sapiens; experiment: Selectivity index, ratio of agonist PC50 for CMX-GAL4 tagged human VDR to antagonist IC50 for human androgen receptor
How it was run: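 Ratio of VDR PC50 to AR IC50. VDR PC50 comes from the GAL4-hVDR luciferase assay in HEK293 cells (50% of positive-control activity). AR IC50 is inhibition of hAR/ARE-luciferase transcription in HEK293 cells under testosterone, both β-galactosidase-normalized, means of three experiments.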

HL-60 = experiment: Induction of monocytic cell differentiation in human HL60 cells
[3] = target: Androgen receptor (Mus musculus) (UniProt P19091); experiment: Agonist activity at androgen receptor in androgen-dependent mouse SC3 cells assessed as stimulation of cell growth after 3 days; type: cell-based; conditions: SC-3
Androgen receptor (Mus musculus), sequence (P19091 whole entry): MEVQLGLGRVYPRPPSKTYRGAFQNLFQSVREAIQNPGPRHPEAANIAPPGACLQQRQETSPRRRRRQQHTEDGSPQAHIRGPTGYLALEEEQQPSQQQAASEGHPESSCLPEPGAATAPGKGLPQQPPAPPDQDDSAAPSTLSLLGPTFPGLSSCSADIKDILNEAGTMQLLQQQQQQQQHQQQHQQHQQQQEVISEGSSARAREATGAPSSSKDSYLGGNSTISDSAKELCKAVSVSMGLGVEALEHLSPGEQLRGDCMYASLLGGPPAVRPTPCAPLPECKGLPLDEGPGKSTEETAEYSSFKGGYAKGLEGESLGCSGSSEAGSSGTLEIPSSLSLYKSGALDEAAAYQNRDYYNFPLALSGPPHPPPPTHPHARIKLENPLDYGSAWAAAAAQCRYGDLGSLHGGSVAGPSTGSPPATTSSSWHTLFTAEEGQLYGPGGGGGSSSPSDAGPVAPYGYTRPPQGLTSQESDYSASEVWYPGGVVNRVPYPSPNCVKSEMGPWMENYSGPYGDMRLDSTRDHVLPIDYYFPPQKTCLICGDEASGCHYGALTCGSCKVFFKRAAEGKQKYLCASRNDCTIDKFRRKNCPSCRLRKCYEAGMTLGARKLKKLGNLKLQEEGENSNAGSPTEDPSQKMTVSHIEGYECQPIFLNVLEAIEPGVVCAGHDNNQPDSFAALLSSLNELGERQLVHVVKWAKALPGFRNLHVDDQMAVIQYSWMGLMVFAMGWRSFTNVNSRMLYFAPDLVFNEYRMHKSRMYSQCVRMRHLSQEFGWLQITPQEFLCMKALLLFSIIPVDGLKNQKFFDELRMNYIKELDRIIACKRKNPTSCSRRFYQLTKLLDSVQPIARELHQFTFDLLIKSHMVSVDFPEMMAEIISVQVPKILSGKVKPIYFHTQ
How it was run: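 Androgen-dependent mouse Shionogi carcinoma SC-3 cells grown 3 days at 37 °C, 5% CO2 in MEM-Alpha with 2% FBS plus test compound. Growth promotion scored by cell count.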

[4] = target: Androgen receptor (Mus musculus) (UniProt P19091); experiment: Potency index, ratio of IC50 for hydroxyflutamide to IC50 for compound against androgen receptor in androgen-dependent mouse SC3 cells assessed as inhibition of testosterone-induced cell growth after 3 days; type: cell-based; conditions: SC-3
How it was run: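 SC-3 cells cultured 3 days at 37 °C, 5% CO2 in MEM-Alpha with 2% FBS and 10 nM testosterone, with or without compound. Cell number with testosterone alone set as 100%. IC50 is the concentration halving the testosterone-induced increase in cells, means of three experiments. Index is the reference antagonist IC50 divided by the compound IC50.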

SMILES	PC50 [1]	pEC50 (Vitamin D3 receptor)	pIC50 (Androgen receptor)	pEC50 (LNCaP)	Activity [2]	Selectivity Index (Homo sapiens)	pEC50 (HL-60)	Activity [3]	Ratio IC50 [4]
CCC(CC)(c1ccc(OCC(=O)C(C)(C)C)c(C)c1)c1ccc(OCC(=O)C(C)(C)C)c(C)c1	4.6 µM	7.40	< 5.00	7.70	inactive	< 0.46	7.52		
CC(C)(O)C(=O)Nc1ccc([N+](=O)[O-])c(C(F)(F)F)c1	inactive								
CC[Si](CC)(c1ccc(NC[C@H](O)CO)c(C)c1)c1ccc(OCC(=O)C(C)(C)C)c(C)c1	2.5 µM		< 5.00						
CC[Si](CC)(c1ccc(OC[C@@H](O)CO)c(C)c1)c1ccc(OC[C@H](O)C(C)(C)C)c(C)c1 (mixture of isomers)	0.81 µM		5.24			0.14			
CCC(CC)(c1ccc(OCC(=O)C(C)(C)C)c(C)c1)c1ccc(OCC2CO2)c(C)c1 (racemic)	0.68 µM		< 5.00		inactive	< 0.068			
CC[Si](CC)(c1ccc(NC[C@@H](O)CO)c(C)c1)c1ccc(OCC(=O)C(C)(C)C)c(C)c1	7 µM		< 5.00						
CC[Si](CC)(c1ccc(OCC(=O)C(C)(C)C)c(C)c1)c1ccc(OC[C@H](O)CO)c(C)c1	3.7 µM		5.40			0.93		inactive	
CC[Si](CC)(c1ccc(OC[C@H](O)CO)c(C)c1)c1ccc(OC[C@@H](O)C(C)(C)C)c(C)c1	> 10 µM		5.13			> 1.4		inactive	20
CC[Si](CC)(c1ccc(OCC(O)CO)c(C)c1)c1ccc(OCC(O)C(C)(C)C)c(C)c1 (mixture of isomers)	0.92 µM		5.17		inactive	0.14			
CC[Si](CC)(c1ccc(OC[C@@H](O)CO)c(C)c1)c1ccc(OC[C@@H](O)C(C)(C)C)c(C)c1	2.2 µM		5.08			0.27			
CC[Si](CC)(c1ccc(OCC(=O)C(C)(C)C)c(C)c1)c1ccc(OC[C@@H](O)CO)c(C)c1	2 µM		< 5.00						
CC[Si](CC)(c1ccc(OC[C@H](O)CO)c(C)c1)c1ccc(OC[C@H](O)C(C)(C)C)c(C)c1	2.1 µM		5.17			0.31			
CC[Si](CC)(c1ccc(O)c(C)c1)c1ccc(OC[C@H](O)C(C)(C)C)c(C)c1	8.2 µM		< 5.00						
CC[Si](CC)(c1ccc(OCC(=O)C(C)(C)C)c(C)c1)c1ccc(OCC(=O)C(C)(C)C)c(C)c1	> 30 µM		5.21		inactive	> 4.8			
CCC(CC)(c1ccc(OCC(O)CO)c(C)c1)c1ccc(OCC(O)C(C)(C)C)c(C)c1 (mixture of isomers) [LG-190178]	0.14 µM		< 5.00	7.70	inactive		7.52		
CC[Si](CC)(c1ccc(OCC(=O)C(C)(C)C)c(C)c1)c1ccc(OCC2CO2)c(C)c1 (racemic)	4.8 µM		< 5.00		inactive	0.48			

— ChEMBL document CHEMBL2331115, “Development of silicon-containing bis-phenol derivatives as androgen receptor antagonists: selectivity switching by C/Si exchange” (Bioorg Med Chem, 2013)
